Source: ChEMBL document CHEMBL1146900, “New opioid designed multiple ligand from Dmt-Tic and morphinan pharmacophores” (J Med Chem, 2006)
Activity calls are given as the source filed them. The calls are words filed in the database; no cut-off is given here. Non-standard residues stand in square brackets, D forms with d. Residues, ends and D or L forms follow the SMILES beside them. Dmt = Cc1cc(O)cc(C)c1C[C@H](N)C(=O)O; Tic = O=C(O)[C@@H]1Cc2ccccc2CN1; βAla = NCCC(=O)O

How the values were obtained:
[1] = target: T1, Mu-type opioid receptor (Homo sapiens, UniProt P35372); assay: Displacement of [3H]DAMGO from human mu opioid receptor expressed in CHO cells; format: cell-based
T1 sequence (P35372 whole entry): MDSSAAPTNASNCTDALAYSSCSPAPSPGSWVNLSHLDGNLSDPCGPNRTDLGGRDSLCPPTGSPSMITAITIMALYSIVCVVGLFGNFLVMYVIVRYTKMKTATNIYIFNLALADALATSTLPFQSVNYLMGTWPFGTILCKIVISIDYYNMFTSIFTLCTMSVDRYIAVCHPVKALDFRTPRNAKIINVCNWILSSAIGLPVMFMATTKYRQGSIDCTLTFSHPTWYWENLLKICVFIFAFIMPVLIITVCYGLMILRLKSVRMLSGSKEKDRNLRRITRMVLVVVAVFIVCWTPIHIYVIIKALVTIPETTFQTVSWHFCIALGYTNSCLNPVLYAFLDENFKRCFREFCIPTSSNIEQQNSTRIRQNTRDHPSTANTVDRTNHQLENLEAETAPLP
Outline: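 Competition binding run on membranes prepared from CHO cells that stably express the human mu receptor.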

[2] = target: T1, Mu-type opioid receptor; assay: Antagonist activity against human mu opioid receptor expressed in CHO cells assessed as inhibition of DAMGO-stimulated [35S]GTP-gamma-S binding; format: functional, cell-based
Outline: (§1)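 CHO membranes stably expressing a single human opioid receptor were incubated with agonist plus varying compound concentrations, and [35S]GTPγS binding was measured. Agonists: μ, DAMGO 200 nM; δ, SNC-80 100 nM; κ, U50,488 100 nM. Imax is the maximal percent inhibition of agonist-stimulated binding.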

[3] = target: T2, Kappa-type opioid receptor (Homo sapiens, UniProt P41145); assay: Inhibition of [3H]U-69593 binding to human kappa opioid receptor expressed in CHO cells at 10 uM; format: cell-based
T2 sequence (P41145 whole entry): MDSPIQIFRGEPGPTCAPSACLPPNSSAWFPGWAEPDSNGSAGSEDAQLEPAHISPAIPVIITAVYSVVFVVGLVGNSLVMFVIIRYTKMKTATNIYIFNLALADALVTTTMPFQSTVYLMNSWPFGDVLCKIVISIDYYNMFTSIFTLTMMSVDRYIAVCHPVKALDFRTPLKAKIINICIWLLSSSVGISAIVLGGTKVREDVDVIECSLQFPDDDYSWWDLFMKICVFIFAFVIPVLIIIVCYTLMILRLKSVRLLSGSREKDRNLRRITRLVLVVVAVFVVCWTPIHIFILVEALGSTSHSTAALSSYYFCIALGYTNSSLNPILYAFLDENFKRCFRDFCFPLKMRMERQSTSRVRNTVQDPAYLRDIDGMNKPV

[4] = target: T3, Delta-type opioid receptor (Homo sapiens, UniProt P41143); assay: Antagonist activity against human delta opioid receptor expressed in CHO cells assessed as inhibition of SNC80-stimulated [35S]GTP-gamma-S binding; format: functional, cell-based; outline: as §1
T3 sequence (P41143 whole entry): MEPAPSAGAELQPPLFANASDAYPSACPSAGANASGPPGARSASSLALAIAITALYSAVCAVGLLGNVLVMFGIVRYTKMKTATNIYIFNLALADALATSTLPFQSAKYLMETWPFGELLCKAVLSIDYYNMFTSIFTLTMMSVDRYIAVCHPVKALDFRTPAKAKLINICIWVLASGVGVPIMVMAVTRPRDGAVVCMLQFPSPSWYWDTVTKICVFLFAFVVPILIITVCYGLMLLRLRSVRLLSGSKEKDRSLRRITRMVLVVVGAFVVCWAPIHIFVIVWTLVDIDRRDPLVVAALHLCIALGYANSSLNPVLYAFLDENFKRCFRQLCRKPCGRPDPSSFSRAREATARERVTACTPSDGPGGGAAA

[5] = target: T2, Kappa-type opioid receptor; assay: Antagonist activity against human kappa opioid receptor expressed in CHO cells assessed as inhibition of U50488-stimulated [35S]GTPgammaS binding; format: functional, cell-based; outline: as §1
[6] = target: T2, Kappa-type opioid receptor; assay: Displacement of [3H]U-69593 from human kappa opioid receptor expressed in CHO cells; format: cell-based
[7] = target: T3, Delta-type opioid receptor; assay: Agonist activity at human delta opioid receptor expressed in CHO cells assessed as stimulation of [35S]GTP-gamma-S binding; format: functional, cell-based
Outline: (§2)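 Membranes from CHO cells stably expressing only the human μ, δ or κ opioid receptor were incubated with various concentrations of compound, and stimulation of [35S]GTPγS binding was measured. Emax is the maximal percent stimulation. EC50 is the concentration giving 50% of Emax. EC50 was not calculated when Emax was 30% or lower.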

[8] = target: T2, Kappa-type opioid receptor; assay: Agonist activity at human kappa opioid receptor expressed in CHO cells assessed as stimulation of [35S]GTPgammaS binding; format: functional, cell-based; outline: as §2
[9] = target: T1, Mu-type opioid receptor; assay: Agonist activity at human mu opioid receptor expressed in CHO cells assessed as stimulation of [35S]GTP-gamma-S binding; format: functional, cell-based; outline: as §2
[10] = target: T3, Delta-type opioid receptor; assay: Displacement of [3H]naltrindole from human delta opioid receptor expressed in CHO cells; format: cell-based
[11] = target: Opioid receptors; mu & delta (Homo sapiens) (UniProt P41143+P35372); assay: Selectivity for delta opioid receptor over mu opioid receptor; format: protein assay
Sequence of Opioid receptors; mu & delta (Homo sapiens) (P35372 whole entry, looked up): as the sequence (P35372 whole entry) above
Sequence of Opioid receptors; mu & delta (Homo sapiens) (P41143 whole entry, looked up): as the sequence (P41143 whole entry) above
Outline: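 Competition binding to membranes of CHO cells stably expressing human μ or δ opioid receptors, each receptor in separate membranes. Selectivity comes from comparing the affinities at the two receptors.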

| Structure (SMILES) | Ki [1] [nM] | IC50 [2] [nM] | Imax [2] [%] | Ki [3] [nM] | IC50 [4] [nM] | Imax [4] [%] | Activity [5] | Ki [6] [nM] | EC50 [7] [nM] | Emax [7] [%] | EC50 [8] [nM] | Emax [8] [%] | EC50 [9] [nM] | Emax [9] [%] | Ki [10] [nM] | Ratio Ki [11] | inhibition [3] [%] | IC50 [5] | Imax [5] | Activity [7] |
| --- | --- | --- | --- | --- | --- | --- | --- | --- | --- | --- | --- | --- | --- | --- | --- | --- | --- | --- | --- | --- |
| Cc1cc(O)cc(C)c1C[C@H](N)C(=O)N1Cc2ccccc2C[C@H]1C(=O)NCCC(=O)Oc1ccc2c(c1)[C@@]13CCCC[C@H]1[C@@H](C2)N(CC1CCC1)CC3 | 0.69 | 97 | 47 | 0.28 | 3.9 | 84 | inactive | 0.28 | 2.8 | 18 | 6 | 130 | 8.9 | 79 | 1.5 |  |  |  |  |  |
| Cc1cc(O)cc(C)c1C[C@H](N)C(=O)N1Cc2ccccc2C[C@H]1C(=O)NCCC(=O)O (H-[Dmt]-[Tic]-[βAla]-OH) |  |  |  |  | 10 | 93 |  |  |  | 0.95 |  |  |  |  | 4.2 | 262 | 62 | Not Active | inactive | inactive |
